Results reported in ChEMBL document CHEMBL1649131, “Tigecycline therapy significantly reduces the concentrations of inflammatory pulmonary cytokines and chemokines in a murine model of Mycoplasma pneumoniae pneumonia” (Antimicrob Agents Chemother, 2009).
Values after ≈ are worked out from the molar mass of the structure shown. Active and inactive are the calls of the source. The calls are words filed in the database; no cut-off is given here.

Key:
Mus musculus [1] = experiment: Immunological activity in BALB/c mouse infected with Mycoplasma pneumoniae ATCC 29342 assessed as decrease in MIG level in bronchoalveolar lavage fluid at 10 mg/kg, sc on first day followed by regimen of 5 mg/kg for 5 days measured after 1 days; type: functional, organism-based
Procedure, shortened: (§1)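 In BALB/c females infected intranasally with 10^7 CFU M. pneumoniae, sc dosing ran daily from day 1: 10 mg/kg first, then 5 mg/kg; saline placebo. BAL (500 µl SP4 broth via trachea) was collected ~24 h after the last dose at 1, 3 or 6 days of therapy, and cytokine/chemokine concentrations were measured, given as mean ± SD. There were 10 mice/group per time point; t test and two-way ANOVA were used, P<0.05.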

Mus musculus [2] = experiment: Immunological activity in BALB/c mouse infected with Mycoplasma pneumoniae ATCC 29342 assessed as decrease in MIG level in bronchoalveolar lavage fluid at 10 mg/kg, sc on first day followed by regimen of 5 mg/kg for 5 days measured after 3 days; type: functional, organism-based; procedure, shortened: as §1
Mus musculus [3] = experiment: Immunological activity in BALB/c mouse infected with Mycoplasma pneumoniae ATCC 29342 assessed as decrease in MIG level in bronchoalveolar lavage fluid at 10 mg/kg, sc on first day followed by regimen of 5 mg/kg for 5 days measured after 6 days; type: functional, organism-based; procedure, shortened: as §1
Mus musculus [4] = experiment: Immunological activity in BALB/c mouse infected with Mycoplasma pneumoniae ATCC 29342 assessed as decrease in TNFalpha level in bronchoalveolar lavage fluid at 10 mg/kg, sc on first day followed by regimen of 5 mg/kg for 5 days measured after 3 days; type: functional, organism-based; procedure, shortened: as §1
Mus musculus [5] = experiment: Immunological activity in BALB/c mouse infected with Mycoplasma pneumoniae ATCC 29342 assessed as decrease in IL-2 level in bronchoalveolar lavage fluid at 10 mg/kg, sc on first day followed by regimen of 5 mg/kg for 5 days measured after 3 days; type: functional, organism-based; procedure, shortened: as §1
Mus musculus [6] = experiment: Immunological activity in BALB/c mouse infected with Mycoplasma pneumoniae ATCC 29342 assessed as decrease in IL-4 level in bronchoalveolar lavage fluid at 10 mg/kg, sc on first day followed by regimen of 5 mg/kg for 5 days measured after 3 days; type: functional, organism-based; procedure, shortened: as §1
Mus musculus [7] = experiment: Immunological activity in BALB/c mouse infected with Mycoplasma pneumoniae ATCC 29342 assessed as decrease in IL-5 level in bronchoalveolar lavage fluid at 10 mg/kg, sc on first day followed by regimen of 5 mg/kg for 5 days measured after 3 days; type: functional, organism-based; procedure, shortened: as §1
Mus musculus [8] = experiment: Immunological activity in BALB/c mouse infected with Mycoplasma pneumoniae ATCC 29342 assessed as decrease in IL-6 level in bronchoalveolar lavage fluid at 10 mg/kg, sc on first day followed by regimen of 5 mg/kg for 5 days measured after 3 days; type: functional, organism-based; procedure, shortened: as §1
Mus musculus [9] = experiment: Immunological activity in BALB/c mouse infected with Mycoplasma pneumoniae ATCC 29342 assessed as decrease in IL-10 level in bronchoalveolar lavage fluid at 10 mg/kg, sc on first day followed by regimen of 5 mg/kg for 5 days measured after 3 days; type: functional, organism-based; procedure, shortened: as §1
Mus musculus [10] = experiment: Immunological activity in BALB/c mouse infected with Mycoplasma pneumoniae ATCC 29342 assessed as decrease in granulocyte-macrophage colony stimulating factor level in bronchoalveolar lavage fluid at 10 mg/kg, sc on first day followed by regimen of 5 mg/kg for 5 days measured after 3 days; type: functional, organism-based; procedure, shortened: as §1
Mus musculus [11] = experiment: Immunological activity in BALB/c mouse infected with Mycoplasma pneumoniae ATCC 29342 assessed as decrease in MIP-1alpha level in bronchoalveolar lavage fluid at 10 mg/kg, sc on first day followed by regimen of 5 mg/kg for 5 days measured after 3 days; type: functional, organism-based; procedure, shortened: as §1
Mus musculus [12] = experiment: Immunological activity in BALB/c mouse infected with Mycoplasma pneumoniae ATCC 29342 assessed as decrease in IP-10 level in bronchoalveolar lavage fluid at 10 mg/kg, sc on first day followed by regimen of 5 mg/kg for 5 days measured after 3 days; type: functional, organism-based; procedure, shortened: as §1
Mus musculus [13] = experiment: Immunological activity in BALB/c mouse infected with Mycoplasma pneumoniae ATCC 29342 assessed as decrease in KC level in bronchoalveolar lavage fluid at 10 mg/kg, sc on first day followed by regimen of 5 mg/kg for 5 days measured after 3 days; type: functional, organism-based; procedure, shortened: as §1
Mus musculus [14] = experiment: Immunological activity in BALB/c mouse infected with Mycoplasma pneumoniae ATCC 29342 assessed as decrease in MCP-1 level in bronchoalveolar lavage fluid at 10 mg/kg, sc on first day followed by regimen of 5 mg/kg for 5 days measured after 3 days; type: functional, organism-based; procedure, shortened: as §1
[15] = Cmax in human serum at […] followed by regimen of […] for every 12 hrs; type: ADME, organism-based; design: route intravenous
[16] = AUC (0 to 24 hrs) in human serum at […] followed by regimen of […] for every 12 hrs; type: ADME, organism-based; design: time < 24 hr, route intravenous
[17] = Ratio of AUC in human alveolar cells to AUC in human serum at […] followed by […] regimen for every 12 hrs; type: ADME, organism-based, Pneumocyte; settings: read-out: Ratio AUC
[18] = AUC in mouse pneumoniae model at 5 mg/kg; type: ADME, organism-based; design: dose 5 mg/kg; settings: in vivo
[19] = tested on: Mycoplasmoides pneumoniae; experiment: Antimicrobial activity against Mycoplasma pneumoniae by agar dilution method; type: functional
[20] = Ratio of Cmax in human lung to Cmax in human serum at […] followed by […] regimen for every 12 hrs; type: ADME, organism-based
[21] = tested on: Mycoplasmoides pneumoniae; experiment: Antimicrobial activity against Mycoplasma pneumoniae ATCC 29342 infected in BALB/c mouse assessed as decrease in bacterial count in bronchoalveolar lavage fluid at 10 mg/kg, sc on first day followed by regimen of 5 mg/kg for 5 days measured after 6 days; type: functional, organism-based; settings: M129
Procedure, shortened: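 Female BALB/c mice, 2 months old, inoculated intranasally once (day 0) with 10^7 CFU M. pneumoniae in 50 µl SP4 broth under isoflurane. From day 1, sc once daily for 6 days: 10 mg/kg day 1, then 5 mg/kg, in sterile 0.9% NaCl; saline placebo. BAL with 500 µl SP4 broth ~24 h after last dose; undiluted and 10-fold dilutions plated on SP4 agar at 37°C; colonies counted as log10 CFU/ml; 10 mice/group, two experiments.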

[22] = tested on: Mycoplasmoides pneumoniae; experiment: Antimicrobial activity against Mycoplasma pneumoniae ATCC 29342 infected in BALB/c mouse assessed as decrease in bacterial infection-induced lung histopathology at 10 mg/kg, sc on first day followed by regimen of 5 mg/kg for 5 days measured after 3 days; type: functional, organism-based; settings: M129
Procedure, shortened: (§2)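 Infected BALB/c mice (2-month-old females, intranasal 10^7 CFU M. pneumoniae, day 0) dosed sc daily from day 1: 10 mg/kg then 5 mg/kg, saline vehicle/placebo. Lungs with trachea fixed in 10% buffered formalin ~24 h after last dose, whole-mount paraffin sections stained H&E and scored for histopathology (HPS) and parenchymal pneumonia subscore; 10 mice/group per time point, two experiments; two-way ANOVA and t test.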

[23] = tested on: Mycoplasmoides pneumoniae; experiment: Antimicrobial activity against Mycoplasma pneumoniae ATCC 29342 infected in BALB/c mouse assessed as decrease in bacterial infection-induced parenchymal cell histopathology at 10 mg/kg, sc on first day followed by regimen of 5 mg/kg for 5 days measured after 3 days; type: functional, organism-based; settings: M129; procedure, shortened: as §2
Mus musculus [24] = experiment: Immunological activity in BALB/c mouse infected with Mycoplasma pneumoniae ATCC 29342 assessed as decrease in IL1-beta level in bronchoalveolar lavage fluid at 10 mg/kg, sc on first day followed by regimen of 5 mg/kg for 5 days measured after 1 days; type: functional, organism-based; procedure, shortened: as §1
Mus musculus [25] = experiment: Immunological activity in BALB/c mouse infected with Mycoplasma pneumoniae ATCC 29342 assessed as decrease in IL1-beta level in bronchoalveolar lavage fluid at 10 mg/kg, sc on first day followed by regimen of 5 mg/kg for 5 days measured after 3 days; type: functional, organism-based; procedure, shortened: as §1
Mus musculus [26] = experiment: Immunological activity in BALB/c mouse infected with Mycoplasma pneumoniae ATCC 29342 assessed as decrease in IL1-beta level in bronchoalveolar lavage fluid at 10 mg/kg, sc on first day followed by regimen of 5 mg/kg for 5 days measured after 6 days; type: functional, organism-based; procedure, shortened: as §1
Mus musculus [27] = experiment: Immunological activity in BALB/c mouse infected with Mycoplasma pneumoniae ATCC 29342 assessed as decrease in IL-12 level in bronchoalveolar lavage fluid at 10 mg/kg, sc on first day followed by regimen of 5 mg/kg for 5 days measured after 1 days; type: functional, organism-based; procedure, shortened: as §1
Mus musculus [28] = experiment: Immunological activity in BALB/c mouse infected with Mycoplasma pneumoniae ATCC 29342 assessed as decrease in IL-12 level in bronchoalveolar lavage fluid at 10 mg/kg, sc on first day followed by regimen of 5 mg/kg for 5 days measured after 3 days; type: functional, organism-based; procedure, shortened: as §1
Mus musculus [29] = experiment: Immunological activity in BALB/c mouse infected with Mycoplasma pneumoniae ATCC 29342 assessed as decrease in IL-12 level in bronchoalveolar lavage fluid at 10 mg/kg, sc on first day followed by regimen of 5 mg/kg for 5 days measured after 6 days; type: functional, organism-based; procedure, shortened: as §1
Mus musculus [30] = experiment: Immunological activity in BALB/c mouse infected with Mycoplasma pneumoniae ATCC 29342 assessed as decrease in INF-gamma level in bronchoalveolar lavage fluid at 10 mg/kg, sc on first day followed by regimen of 5 mg/kg for 5 days measured after 1 days; type: functional, organism-based; procedure, shortened: as §1
Mus musculus [31] = experiment: Immunological activity in BALB/c mouse infected with Mycoplasma pneumoniae ATCC 29342 assessed as decrease in INF-gamma level in bronchoalveolar lavage fluid at 10 mg/kg, sc on first day followed by regimen of 5 mg/kg for 5 days measured after 3 days; type: functional, organism-based; procedure, shortened: as §1
Mus musculus [32] = experiment: Immunological activity in BALB/c mouse infected with Mycoplasma pneumoniae ATCC 29342 assessed as decrease in INF-gamma level in bronchoalveolar lavage fluid at 10 mg/kg, sc on first day followed by regimen of 5 mg/kg for 5 days measured after 6 days; type: functional, organism-based; procedure, shortened: as §1

For `CN(C)c1cc(NC(=O)CNC(C)(C)C)c(O)c2c1C[C@H]1C[C@H]3[C@H](N(C)C)C(O)=C(C(N)=O)C(=O)[C@@]3(O)C(O)=C1C2=O` [TIGECYCLINE], the Activity (Mus musculus [1]) was “Active”, the Activity (Mus musculus [2]) was “Active” and the Activity (Mus musculus [3]) was “Active”. The Activity (Mus musculus [4]) was “Active”, the Activity (Mus musculus [5]) was “inactive” and the Activity (Mus musculus [6]) was “inactive”. For the same compound, the Activity (Mus musculus [7]) was “inactive”, the Activity (Mus musculus [8]) was “inactive” and the Activity (Mus musculus [9]) was “inactive”. The Activity (Mus musculus [10]) was “inactive”, the Activity (Mus musculus [11]) was “Active” and the Activity (Mus musculus [12]) was “Active”. For the same compound, the Activity (Mus musculus [13]) was “inactive”, the Activity (Mus musculus [14]) was “inactive” and the Cmax [15] was 630 ng/mL. It also gave an AUC at 24 h [16] of 4700 ng·h/mL, a Kp at 12 h [17] of 78 and an AUC [18] of 2900 ng·h/mL. For the same compound, the MIC [19] was 0.06 µg/mL (≈ 0.102 µM), the Kp at 12 h [20] was 8.6 and the Activity [21] was “Active”. For the same compound, the Activity [22] was “Active”, the Activity [23] was “Active” and the Activity (Mus musculus [24]) was “Active”. For the same compound, the Activity (Mus musculus [25]) was “Active”, the Activity (Mus musculus [26]) was “Active” and the Activity (Mus musculus [27]) was “Active”. For the same compound, the Activity (Mus musculus [28]) was “Active”, the Activity (Mus musculus [29]) was “Active” and the Activity (Mus musculus [30]) was “Active”. The Activity (Mus musculus [31]) was “Active” and the Activity (Mus musculus [32]) was “Active”.
